Test results from ChEMBL document CHEMBL1773028, “Pentasaccharide resin glycosides from Ipomoea pes-caprae” (2011).
Active and inactive are the calls of the source. The calls are words filed in the database; no cut-off is given here.

Columns and labels:
[1] = test system: NCI/ADR-RES; experiment: Reversal fold, ratio of IC50 for doxorubicin alone to IC50 for doxorubicin in presence of compound in human MCF7/ADR cells after 48 hrs by MTT assay; format: functional
Method in brief: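 MCF-7/ADR cells seeded at 4.5 × 10^3 per well. Doxorubicin serially diluted 0.008–25 μg/mL, with or without 5 μg/mL sample; verapamil 5 μg/mL as positive control. MTT after 48 h. Doxorubicin IC50 computed relative to untreated cells (100%). RF = IC50 doxorubicin alone / IC50 with sample. Triplicate.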

[2] = test system: NCI/ADR-RES; experiment: Cytotoxicity against multidrug-resistance human MCF7/ADR cells after 48 hrs by MTT assay; format: functional, cell-based
Method in brief: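 MCF-7/ADR cells grown in DMEM with 10% FBS, trypsinized, seeded at 4.5 × 10^4 cells/mL and held 24 h at 37 °C, 5% CO2. Compounds added in DMSO over 400 to 1 μg/mL. MTT read-out after 48 h exposure. Triplicate.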

SMILES | Ratio IC50 [1] | Activity [2]
CCCCCCCCCC(=O)O[C@H]1[C@H](O[C@@H]2[C@H]3OC(=O)CCCCCCCCC[C@H](CCCCC)O[C@@H]4O[C@H](C)[C@H](O)[C@H](O)[C@H]4O[C@H](O[C@H]2C)[C@@H]3O)O[C@@H](C)[C@H](O[C@@H]2O[C@@H](C)[C@H](OC(=O)[C@@H](C)CC)[C@@H](OC(=O)/C=C/c3ccccc3)[C@H]2O)[C@H]1O[C@@H]1O[C@@H](C)[C@H](O)[C@@H](O)[C@H]1O [PESCAPREIN XXIII] | 2.9 | inactive
CCCCCCCCCC(=O)O[C@H]1[C@H](O[C@@H]2[C@H]3OC(=O)CCCCCCCCC[C@H](CCCCC)O[C@@H]4O[C@H](C)[C@H](O)[C@H](O)[C@H]4O[C@H](O[C@H]2C)[C@@H]3O)O[C@@H](C)[C@H](O[C@@H]2O[C@@H](C)[C@H](OC(=O)[C@@H](C)CC)[C@@H](O)[C@H]2OC(=O)/C=C/c2ccccc2)[C@H]1O[C@@H]1O[C@@H](C)[C@H](O)[C@@H](O)[C@H]1O [PESCAPREIN XXIV] | 1.8 | inactive
CCCCCC(=O)O[C@H]1[C@H](O[C@@H]2[C@@H](O)[C@H]3OC(=O)CCCCCCCCC[C@H](CCCCC)O[C@@H]4O[C@H](C)[C@H](O)[C@H](O)[C@H]4O[C@@H]3O[C@H]2C)O[C@@H](C)[C@H](O[C@@H]2O[C@@H](C)[C@H](OC(=O)[C@@H](C)CC)[C@@H](OC(=O)/C=C/c3ccccc3)[C@H]2O)[C@H]1O[C@@H]1O[C@@H](C)[C@H](O)[C@@H](O)[C@H]1O [PESCAPREIN XXIX] | 3.2 | inactive
CCCCCCCCCCCC(=O)O[C@H]1[C@H](O[C@@H]2[C@H]3OC(=O)CCCCCCCCC[C@H](CCCCC)O[C@@H]4O[C@H](C)[C@H](O)[C@H](O)[C@H]4O[C@H](O[C@H]2C)[C@@H]3O)O[C@@H](C)[C@H](O[C@@H]2O[C@@H](C)[C@H](OC(=O)[C@@H](C)CC)[C@@H](O)[C@H]2OC(=O)/C=C/c2ccccc2)[C@H]1O[C@@H]1O[C@@H](C)[C@H](O)[C@@H](O)[C@H]1O [PESCAPREIN XXI] | 1.5 | inactive
CCCCCCCC(=O)O[C@H]1[C@H](O[C@@H]2[C@H]3OC(=O)CCCCCCCCC[C@H](CCCCC)O[C@@H]4O[C@H](C)[C@H](O)[C@H](O)[C@H]4O[C@H](O[C@H]2C)[C@@H]3O)O[C@@H](C)[C@H](O[C@@H]2O[C@@H](C)[C@H](OC(=O)[C@@H](C)CC)[C@@H](OC(=O)/C=C/c3ccccc3)[C@H]2O)[C@H]1O[C@@H]1O[C@@H](C)[C@H](O)[C@@H](O)[C@H]1O [PESCAPREIN XXVIII] | 2.3 | inactive
CCCCC[C@H]1CCCCCCCCCC(=O)O[C@H]2[C@@H](O)[C@H](O[C@H]3[C@H](O1)O[C@H](C)[C@H](O)[C@@H]3O)O[C@@H](C)[C@@H]2O[C@@H]1O[C@@H](C)[C@H](O[C@@H]2O[C@@H](C)[C@H](OC(=O)[C@@H](C)CC)[C@@H](OC(=O)/C=C/c3ccccc3)[C@H]2O)[C@@H](O[C@@H]2O[C@@H](C)[C@H](O)[C@@H](O)[C@H]2O)[C@H]1OC(=O)[C@@H](C)CC [PESCAPREIN XXVII] | 1.9 | inactive
CCCCCCCCCC(=O)O[C@H]1[C@H](O[C@@H]2[C@H]3OC(=O)CCCCCCCCC[C@H](CCCCC)O[C@@H]4O[C@H](C)[C@H](O)[C@H](O)[C@H]4O[C@H](O[C@H]2C)[C@@H]3O)O[C@@H](C)[C@H](O[C@@H]2O[C@@H](C)[C@H](OC(=O)C(C)C)[C@@H](OC(=O)/C=C/c3ccccc3)[C@H]2O)[C@H]1O[C@@H]1O[C@@H](C)[C@H](O)[C@@H](O)[C@H]1O [PESCAPREIN XXVI] | 3.7 | inactive
CCCCCCCCCCCC(=O)O[C@H]1[C@H](O[C@@H]2[C@H]3OC(=O)CCCCCCCCC[C@H](CCCCC)O[C@@H]4O[C@H](C)[C@H](O)[C@H](O)[C@H]4O[C@H](O[C@H]2C)[C@@H]3O)O[C@@H](C)[C@H](O[C@@H]2O[C@@H](C)[C@H](OC(=O)C(C)C)[C@@H](OC(=O)/C=C/c3ccccc3)[C@H]2O)[C@H]1O[C@@H]1O[C@@H](C)[C@H](O)[C@@H](O)[C@H]1O [PESCAPREIN XXV] | 2.1 | inactive
CCCCCCCCCC(=O)O[C@H]1[C@H](O[C@@H]2[C@@H](O)[C@H]3OC(=O)CCCCCCCCC[C@H](CCCCC)O[C@@H]4O[C@H](C)[C@H](O)[C@H](O)[C@H]4O[C@@H]3O[C@H]2C)O[C@@H](C)[C@H](O[C@@H]2O[C@@H](C)[C@H](O)[C@@H](OC(=O)[C@@H](C)CC)[C@H]2O)[C@H]1O[C@@H]1O[C@@H](C)[C@H](O)[C@@H](O)[C@H]1O [PESCAPREIN XXX] | 2.3 | inactive
COc1ccc(CCN(C)CCCC(C#N)(c2ccc(OC)c(OC)c2)C(C)C)cc1OC (centres undefined) [VERAPAMIL] | 21 | –
